Measurements: ChEMBL document CHEMBL1123944, “Tertiary 3- and 4-haloalkylamine analogues of oxotremorine as prodrugs of potent muscarinic agonists” (J Med Chem, 1988)

Tests used:
Cavia porcellus = organism: Cavia porcellus; test: Muscarinic activity in isolated guinea pig ileum; type: functional
Summary of the method: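 Guinea pig ileum in Tyrode solution (pH 7.4, 37 °C) containing 0.3 mM hexamethonium. Isotonic contractions recorded at 1 g tension. Cumulative concentration-response curves used stepwise 2.15-fold increments, with oxotremorine as reference. Parent compounds were dissolved in ice-cold water. Cyclized forms were pre-incubated in 50 mM phosphate buffer pH 7.4 at 37 °C for 30 h, 2 h or 1 min depending on the compound. EC50 given as mean ± SE over n preparations.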

Mus musculus [1] = test: Muscarinic activity tested by measuring salivation in mice after iv administration; type: functional
Summary of the method: (§1)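 Male Swiss-Webster mice (24–30 g); compounds in ice-cold saline, used within 1 h, given ip or iv via tail vein. Salivation was scored by touching the mouth to absorbent paper at intervals over the first 10 min. Threshold dose estimated by the up-and-down method; mean ± SE.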

[2] = Half life was measured; type: ADME
Summary of the method: (§2)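 Haloalkylamine (1.5–2 mM) in 50 mM sodium phosphate buffer, pH 7.4, at 37 °C. Released halide measured by argentometric titration. Data fitted by nonlinear regression to θ = 1 − e^(−k1·t), giving the apparent first-order constant k1. Means ± SE of three determinations.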

Mus musculus [3] = organism: Mus musculus; test: Analgesic activity was measured by tail flick assay; type: functional
Summary of the method: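 Male Swiss-Webster mice (24–30 g); drug in ice-cold saline (kept on ice ≤1 h), given ip after control reaction times were taken. Tail-flick reaction times recorded 10 min post-dose; responders were animals whose reaction time was at least twice control. Dose estimated by the up-and-down method.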

[4] = Toxicity was measured after iv administration; type: organism-based; settings: mouse, in vivo
Summary of the method: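 Male Swiss-Webster mice (24–30 g) dosed iv with compound in ice-cold saline. LD50 estimated by the up-and-down method, with mortality counted at 1 h; mean ± SE.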

[5] = First order rate constant for cyclization of the compound; type: ADME; summary of the method: as §2
Mus musculus [6] = test: Muscarinic activity tested by measuring salivation in mice after ip administration; type: functional; summary of the method: as §1
[7] = (§3) The equipotent molar ratio relative to oxotremorine (EPMR); type: functional
Summary of the method: (§4)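 Ileum EC50 taken as a ratio to the oxotremorine EC50 in guinea pig ileum contracting in Tyrode (pH 7.4, 37 °C, 0.3 mM hexamethonium). Curves were cumulative with 2.15-fold steps. Compounds were tested as parents in ice-cold water or after pre-cyclization in pH 7.4 phosphate buffer at 37 °C. Mean ± SE.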

Mus musculus [8] = test: Muscarinic activity tested by measuring tremor in mice after ip administration; type: functional
Summary of the method: (§5)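 Male Swiss-Webster mice (24–30 g) dosed ip or iv via tail vein with compound in ice-cold saline (held on ice ≤1 h). Intermittent spontaneous (grade 2) tremor judged visually. Threshold dose estimated by the up-and-down method; mean ± SE.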

Mus musculus [9] = test: Muscarinic activity tested by measuring tremor in mice after iv administration; type: functional; summary of the method: as §5
[10] = as §3; type: ADME; summary of the method: as §4

| Structure (SMILES) | EC50 (Cavia porcellus) [nM] | ED50 (Mus musculus [1]) [µmol/kg] | half-life [2] [min] | ED50 (Mus musculus [3]) [µmol/kg] | LD50 [4] [µmol/kg] | K1 [5] [min⁻¹] | ED50 (Mus musculus [6]) [µmol/kg] | Ratio [7] | ED50 (Mus musculus [8]) [µmol/kg] | ED50 (Mus musculus [9]) [µmol/kg] | Ratio [10] |
| --- | --- | --- | --- | --- | --- | --- | --- | --- | --- | --- | --- |
| CC1CCC(=O)N1CC#CCN(C)CCCBr (stereo not given) | 1140 | 38 | 12.5 | 111 | > 250 | 0.0555 | 80.8 | 23.7 |  |  |  |
| O=C1CCCN1CC#CCN1CCCC1 [OXOTREMORINE] | 44 | 0.19 |  | 0.1 |  |  | 0.29 |  | 0.59 | 0.44 | 1 |
| CN(CC#CCN1CCCC1=O)CCCCCl | 538 | 1.1 | < 0.4 | 10.3 | 8 | > 2 | 4.2 | 10.2 |  | 3.6 |  |
| CN(CC#CCN1CCCC1=O)CCCBr | 114 | 2.9 | 11.4 | 3.2 | 46.7 | 0.061 | 6 | 2.49 | 15.6 | 6.3 |  |
| CN(CC#CCN1CCCC1=O)CCBr |  |  | 0.8 |  |  | 0.85 |  |  |  |  |  |
| C[N+](C)(C)CCOC(N)=O.[Cl-] [CARBACHOL] | 120 |  |  |  |  |  |  |  |  |  | 2.6 |
| C[N+]1(CC#CCN2CCCC2=O)CCCC1 | 401 |  |  |  |  |  |  |  |  |  | 8.31 |
| CN(CC#CCN1CCCC1=O)CCCl |  |  | 36.5 |  |  | 0.019 |  |  |  |  |  |
| CN(CC#CCN1CCCC1=O)CCCI | 136 | 4.5 | 14.1 | 7.7 | > 125 | 0.0491 | 10.4 | 2.95 | 29.7 | 8.9 |  |
| CN(CC#CCN1CCCC1=O)CCCCl | 120 | 22.4 | 436 | 33.3 | 245 | 0.0016 | 29.3 |  |  |  | 2.78 |
